The nature of the series: Toxicity liver stage against HepG2, at 10uM. It counts as cell-based. Set-up: test concentration 10 uM, cell line HepG2-A16-CD81EGFP. Particulars: human, HepG2-A16-CD81EGFP cells; read-out: INHIBITION
The method, boiled down:
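Uninfected HepG2-A16-CD81EGFP cells, 3 × 10^3 per well, 1536-well, plated on prespotted compound at 10 μM final, parasite-free screening media added to match infected plates; puromycin 10 μM positive, DMSO 0.5% negative; run in parallel with 48 h PbLuc assay at 37 °C, 5% CO2; viability by CellTiter-Glo luminescence, normalized to controls.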
For `CCS(=O)(=O)N1CCC(NC(=O)c2cc3ccccc3cc2O)CC1`, the cytotoxicity at 10 µM was -2.1%. As for `Cc1nccn1C1CCCN(C(=O)c2sccc2-n2cnnn2)C1` (configuration not stated), the figure is -12.2%.

For `O=C(O)c1ccc(=O)n(CC(c2ccc(Cl)cc2)N2CCCCCC2)c1` (configuration not stated), the cytotoxicity at 10 µM came out at 1.12%. As for `CCCOc1cccc(-c2nc3c([nH]2)CCNC3)c1`, the figure is -3.38%. With `COc1cc(F)cc(NC(=O)NCc2cccc(N(C)C)n2)c1` the figure was 25%. With `CC(=O)N1CCCN(C(=O)NCCc2ccc(Cl)s2)CC1` the figure was -2.24%. Regarding `c1ccc(-c2nc(CNC3CCc4ncnn4C3)co2)cc1` (configuration not stated), the cytotoxicity at 10 µM is -8.6%.

With `Cc1ncccc1Oc1nccnc1C1CCCN(C(C)C)C1` (configuration not stated), the cytotoxicity at 10 µM is -10.1%. With `COCCOCC(=O)N(C)Cc1ccc(OCc2cccs2)cc1` the figure was 4.38%; with `CNC(=O)CCOC(=O)c1cccc(-n2ccc(C(F)(F)F)n2)c1`, -41.9%.

For the compound `CCCc1nccn1-c1cccc(C(C)O)c1` (configuration not stated), the cytotoxicity at 10 µM was 5.82%. With `Cc1nn(C)c(C)c1C1COCCN1c1ncnc2sccc12` (configuration not stated) the figure was 2.84%. With `Cc1ccc(NS(=O)(=O)c2cnn(-c3ccccc3)c2)c(C(=O)O)c1` the figure was -3.11%; with `CC(C)c1nc(C2CCCN(C(=O)CCCn3cncn3)C2)no1` (configuration not stated), -3.29%. Regarding `N#Cc1cccc(N2CCCC3(CNCCO3)C2)n1` (configuration not stated), the cytotoxicity at 10 µM is 13.7%. On to `CCN(CCN1CCCCCC1)C(=O)COc1cccnc1`, for which the cytotoxicity at 10 µM came to 12.6%.

Turning to `CCN(CC)C1(Cc2cc(COC)on2)COC1`, the cytotoxicity at 10 µM is -2.45%.

Consider `CC(C)S(=O)(=O)N1CCCC(c2cccc(C(=O)O)c2)C1` (configuration not stated), for which the cytotoxicity at 10 µM was -2.18%. With `c1csc(-c2noc(CNC3CCc4ncnn4C3)n2)c1` (configuration not stated) the figure was -9.3%; with `CS(=O)(=O)c1nccn1CCOc1ccccc1F`, 4.05%. For `CN(Cc1ccncc1)Cc1nccn1Cc1ccccc1`, the cytotoxicity at 10 µM is 12.5%. As for `CCCn1ncc(C2CC(=O)NCc3nc4sc(C)cn4c32)c1C` (configuration not stated), the figure is -10.8%; as for `CCc1cc(=O)[nH]c(-c2ccc(NC(CO)CC(C)C)nc2)n1` (configuration not stated), -146%. Take `CC(C)COCCNC1CCN(c2ccccn2)CC1`: the cytotoxicity at 10 µM is -2.12%. With `CC(C(=O)O)N1CCc2onc(-c3ccc4c(c3)OCO4)c2C1` (configuration not stated) the figure was -6.46%. With `Cc1c(Br)cnn1CCC(=O)N(C)Cc1c(Cl)cnn1C` the figure was -13.7%.

Take `Cc1ccccc1-c1cncc(C2CCN(C(C)C)CC2)n1`: the cytotoxicity at 10 µM stood at 1.2%. With `O=C(O)c1ccccc1-c1cnc(CNC(=O)C2CCOCC2)nc1` the figure was -3.99%; with `CCc1cc(N(C)CCc2noc(C)n2)nc(N2CCOCC2)n1`, 4.12%. For `CCCN(CCc1ccccn1)C(=O)Cn1cc(C)cn1`, the cytotoxicity at 10 µM was -9.22%.

Consider `CC(C)CCN1C2(CCN(C(=O)C3(C)CC3)C2)c2ccccc2S1(=O)=O` (configuration not stated), for which the cytotoxicity at 10 µM was -7.42%. Take `CC(=O)N1C[C@@H](F)[C@@H](OCc2nc3ccc(C#N)cc3[nH]2)C1`: the cytotoxicity at 10 µM was -0.302%. Turning to `COCCn1ccnc1C1CCN(C(=O)CSc2nnc(C)o2)CC1`, the cytotoxicity at 10 µM was -11.5%. With `Cc1nn(C)c(C)c1CNC(=O)CCn1ncc2c(Cl)cccc21` the figure was 8.38%; with `Cc1cc(C(F)(F)F)nc(CCNC(C)Cn2nc(C)cc2C)n1` (configuration not stated), 8.19%; with `CCCc1nnc(N(C)CC2CCCN(CC)C2)o1` (configuration not stated), -4.1%. `CC(C)Cc1nc(CN(C)CCOc2ccc(F)cc2)no1`: the cytotoxicity at 10 µM is -4.68%. For the compound `Cc1nccn1-c1cccc(C2CCCN(C(=O)c3cc[nH]n3)C2)n1` (configuration not stated), the cytotoxicity at 10 µM is 0.481%. With `CSc1c[nH]nc1NS(=O)(=O)c1cc(F)ccc1Cl` the figure was -7.23%. With `Cc1cc(C(=O)NCc2csc(N(C)C)n2)c2ccc(C)c(C)c2n1` the figure was -0.724%; with `Cc1noc(C)c1-c1nc(NCCN(C)C)ncc1-c1cnccn1`, -9.03%. For the compound `Cc1nn(C)c(N2CCOCC2)c1CNCc1ccnc(N(C)C)c1`, the cytotoxicity at 10 µM came out at 1.97%. With `COc1cccc(-c2cnc(CNC(C)(C)c3nc(C)cs3)o2)c1` the figure was 11.4%; with `CC(=O)N1CCc2c(nc(N(C)C)nc2N(C)CCCC2CCCO2)C1` (configuration not stated), 7.92%; with `CN(C)C(=O)c1cccc(NC(=O)N(CCO)Cc2ccsc2)c1`, -13.4%. With `CCN1CCC(NC(=O)CNC(C)Cn2cccn2)CC1` (configuration not stated) the figure was 9.19%; with `O=C1N(Cc2cccc(F)c2)CCC12CCCNC2` (configuration not stated), -5.19%. With `CCOc1ccc(C(=O)N2CCCC2Cn2cc(C)cn2)cn1` (configuration not stated) the figure was -20.2%; with `CCOCC(=O)N1CCC(C)(c2nccs2)CC1`, 7.64%; with `CCc1n[nH]c(C2CN(C(=O)c3ccnc(C4CC4)n3)CCO2)n1` (configuration not stated), 2.4%. As to `Cc1ccc(N2CC3(COCCN(Cc4nccs4)C3)OCC2=O)s1` (configuration not stated), the cytotoxicity at 10 µM was -13.5%.

In the case of `Cc1cc(CN2CCCC(c3cc(C(F)(F)F)[nH]n3)C2)no1` (configuration not stated), the cytotoxicity at 10 µM is -0.674%. For `Cc1cc(C(=O)N2CCC3(CC2)c2nc[nH]c2CCN3CC(C)C)no1`, the cytotoxicity at 10 µM is 11.1%. Regarding `O=C(N[C@H]1CN[C@H]2CCCO[C@H]21)c1ccno1`, the cytotoxicity at 10 µM was -6.92%. On to `c1ccc(-c2nc(CN3CCc4c(ncn4C4CC4)C3)cs2)cc1`, for which the cytotoxicity at 10 µM is -8.65%. For the compound `Cc1nc(CCN)cc(N2CCOc3ccc(Cl)cc3C2)n1`, the cytotoxicity at 10 µM was -0.29%. As for `Cc1ccc2c(c1)CN(CC(=O)NCCc1ccc(F)cc1)CC(C)O2` (configuration not stated), the cytotoxicity at 10 µM was found to be 1.54%. For `COc1ccc(CNC(=O)NC2CCC(O)CC2)c(C(F)(F)F)c1` (configuration not stated), the cytotoxicity at 10 µM is -12%. For `CCc1nc(C)c(C(=O)N2CCCC(c3noc(C)n3)C2)s1` (configuration not stated), the cytotoxicity at 10 µM is 5.82%. For the compound `COc1ccc(CN2C[C@@H]3OCCN(CCN(C)C)[C@@H]3C2)cc1`, the cytotoxicity at 10 µM is -86.9%. With `CC(C)CCc1nc(CNCC2CCCN2c2cccnn2)cs1` (configuration not stated) the figure was -10.7%; with `CC(C)N1CCN(C(=O)c2[nH]nnc2Nc2ccccc2F)CC1`, 6.36%. In the case of `O=C(Cc1ccc(O)c(Cl)c1)N1CCCCC1CCn1cccn1` (configuration not stated), the cytotoxicity at 10 µM is -13.6%. Take `COCCOc1cccc(CNCC2CN(C)CCO2)c1` (configuration not stated): the cytotoxicity at 10 µM is -14.8%. For `CC(C)NC(=O)NC[C@H]1OC[C@@H](NCc2cccs2)[C@@H]1O`, the cytotoxicity at 10 µM is -1.48%.

As to `CCSc1ccc(C(=O)N2CCC3(CC2)[C@H](O)C[C@@H]3O)s1`, the cytotoxicity at 10 µM amounted to 1.34%. As for `Cc1nc(C(C)NC(=O)c2cn(C/C=C/c3ccccc3)nn2)n[nH]1` (configuration not stated), the figure is 10.7%. As for `O=C(c1ccc(-n2cnnn2)cc1)N1CCCC(n2ccnc2)C1` (configuration not stated), the figure is -24.7%; as for `Fc1cnc(N2CC[C@@H]3OC(COCc4cccnc4)CC[C@@H]32)nc1` (some centres not stated), 9.94%.

Turning to `O=C(O)c1ccccc1CN1CCC(c2ccnc3ccnn23)CC1`, the cytotoxicity at 10 µM is -37.8%. In the case of `CCO[C@@H]1C[C@H]2CN(S(=O)(=O)c3cccs3)CCN2C1`, the cytotoxicity at 10 µM came to 8.52%. Consider `CN(C(=O)CN1CCC(NC(=O)c2cccs2)CC1)c1ccccc1`, for which the cytotoxicity at 10 µM was -8.55%.

These data come from ChEMBL document CHEMBL4513216, “Probing the Open Global Health Chemical Diversity Library for Multistage-Active Starting Points for Next-Generation Antimalarials” (ACS Infect Dis, 2020).
